Screening results as filed in PubChem BioAssay.
Most compounds without a hit are left out; they make up all but 29% or so of the library.
Ecoli tolC: blocks growth of E. coli BW25113 tolC mutant | OD615 | growth inhibition, % at 10 µM (by protocol) | 65,000 compounds, 2.2% hits | AID 573;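 active means growth inhibition at or above a cutoff equal to the mean over every tested compound plus 3 SD, cut at about 60% in these data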;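 further: growth measured after 20 h incubation at 37 °C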
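test system = E. coli BW25113 ΔtolC::kan bacteria | medium = LB with kanamycin 50 µg/mL | signal = OD at 615 nm | schedule = 37 °C, 20 h exposure | evaluation = % inhibition of E. coli growth | compound dosing = one dose of 10 µM final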
CYP2C19 inhib: blocks human cytochrome P450 2C19; P33261; CYP2C19 Supersomes, luciferin-H EGE luminescence, 30 min; inhibition, % at 5 µM; 96,000 compounds, 21% hits; AID 778;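 active means CYP2C19 inhibition above a set limit at 5 µM in the primary screen, cut at about 50% in these data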;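 further: plate controls were negative control wells for no effect and 2.5 mM tranylcypromine positive control for full effect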
E coli WT exp: E. coli BW25113 growth inhibition, expanded screen | 98,000 compounds, 0.15% hits | growth inhibition, % at 100 µM | OD600 absorbance;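 active means growth inhibition above about 50% at one test dose, limit read from the data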;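 further: growth measured after 20 h incubation at 37 °C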
CYP2C9 activ: CYP2C9 (human) activation | P11712 | recombinant CYP2C9, luciferin-H conversion, luminescence; hits give high values; factor 1 = untreated enzyme, 0 = blocked | activation factor at 5 µM | 96,000 compounds, 1.4% hits;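 active means activation factor of 2 or more for CYP2C9 at a 5 µM dose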;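 further: 0 = sulfaphenazole-blocked wells and 1 = vehicle-only wells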
Target sequence (P11712 whole entry, looked up): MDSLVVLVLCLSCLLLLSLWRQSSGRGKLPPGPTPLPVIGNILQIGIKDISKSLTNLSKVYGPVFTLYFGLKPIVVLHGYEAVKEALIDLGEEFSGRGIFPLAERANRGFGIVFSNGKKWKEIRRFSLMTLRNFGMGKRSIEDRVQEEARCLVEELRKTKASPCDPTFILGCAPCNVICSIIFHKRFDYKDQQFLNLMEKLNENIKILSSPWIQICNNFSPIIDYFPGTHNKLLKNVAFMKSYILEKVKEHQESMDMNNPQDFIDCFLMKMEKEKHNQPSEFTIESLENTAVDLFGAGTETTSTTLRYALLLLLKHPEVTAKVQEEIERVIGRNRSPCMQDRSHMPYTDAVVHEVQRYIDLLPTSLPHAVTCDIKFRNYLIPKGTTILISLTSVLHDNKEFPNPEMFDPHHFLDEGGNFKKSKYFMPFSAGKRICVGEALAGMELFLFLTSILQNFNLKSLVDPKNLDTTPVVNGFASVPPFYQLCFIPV
CYP2C19 activ: increases human CYP2C19 enzyme activity. P33261. recombinant CYP2C19, luciferin-H EGE luminescence; hits give high values; 0 = fully inhibited enzyme, 1 = untreated enzyme. activation factor at 5 µM. 96,000 tested, under 10 active. AID 1025;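 active means activation factor of at least 2 at 5 µM in the primary screen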;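 further: 0 = wells with 2.5 mM tranylcypromine and 1 = vehicle-only wells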
CYP2C9 inhib: human CYP2C9 inhibition; AID 777; inhibition, % at 5 µM; P11712; CYP2C9 Supersomes, luciferin-H conversion, luminescence; 96,000 compounds, 20% hits;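 active means blocking of liver enzyme CYP2C9 beyond about 50% at 5 µM, limit read from the data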
* marks the source's active call; other numbers are inactive results; nt = no result shown.

SMILES	Ecoli tolC	CYP2C19 inhib	E coli WT exp	CYP2C9 activ	CYP2C19 activ	CYP2C9 inhib
Cc1ccccc1-n1ncc2c([N+](=O)[O-])cc([N+](=O)[O-])cc21	nt	nt	-1	nt	nt	nt
CN(C)c1ccc(NC(=O)CN2C(=O)CC(c3ccccc3)=Nc3ccccc32)cc1	-2	6	-9	0.3	0.9	72*
O=C(CN1CCN(Cc2ccccc2)CC1)c1c[nH]c2ccccc12	-9	13	15	0.7	0.9	27
Cc1noc(NS(=O)(=O)c2ccc(NC(=O)COc3ccc(Cl)cc3Cl)cc2)c1C	63*	-10	5	0.3	1.1	71*
CC(C)CNCC(=O)N1c2ccccc2Sc2ccccc21	nt	-1	11	0.9	1	5
O=S(=O)(c1ccccc1)N1CCN(C2CCCCCCC2)CC1	10	44	1	0.9	0.6	7
O=C(CSc1nc2c(cnn2-c2ccc(F)cc2)c(=O)[nH]1)N1CCCCC1	2	-6	1	0.8	1.1	21
Cc1ccc(N2C(=S)N=C(Nc3ccccc3C)C23CCOC(C)(C)C3)cc1 (stereo not given)	nt	33	-7	0.5	0.7	51*
CC(=O)C1=C(C)NC(SCC(=O)c2ccc(Cl)cc2)=C(C#N)C1c1ccco1 (stereo not given)	50	100*	-14	0	0	97*
CS(=O)(=O)N(CC(=O)N1CCN(c2ccc(F)cc2)CC1)c1ccc(F)c(Cl)c1	nt	71*	1	1.9	0.3	-87
CCN(CC)C(=O)c1sc(NC(=O)c2ccc(C)c([N+](=O)[O-])c2)c(C#N)c1C	nt	1	-3	1	1	2
COC(=O)c1cc(Br)c(=O)n(-c2ccccc2OC)c1	-5	14	4	1.2	0.9	-22
Cc1ccc2nc(Cl)c(CN(C(=O)c3cnccn3)C3CCCCC3)cc2c1	nt	-2	0	0.7	1	30
CC(=O)N(c1ccc2oc(=O)sc2c1)S(=O)(=O)c1ccccc1	-12	65*	6	0.9	0.4	14
Nc1ccc(-n2nncc2-c2ccc(Cl)cc2)cc1	nt	64*	-12	0.4	0.4	57*
CCN(CC)S(=O)(=O)c1ccc(OC)nc1	nt	32	-5	0.8	0.7	24
Cc1cc2nncn2c(Cc2ccccc2)n1	10	26	-9	0.9	0.7	6
COC(=O)COc1ccc(S(=O)(=O)Nc2cc(OC)ccc2OC)cc1	-5	99*	1	1.9	0	-86
CCOC(=O)C1CCN(C(=O)CC(C)c2ccccc2)CC1 (stereo not given)	5	19	5	1	0.8	4
CC(C)CCN1C(=O)c2ccccc2C1C(=O)NCc1cccnc1 (stereo not given)	nt	62*	2	0.8	0.4	19
CN(C(=O)COc1cc(=O)n(C)c2ccccc12)c1cccc(Cl)c1	11	17	0	0.8	0.8	19
CC(C)Oc1ccc(C(CC(=O)O)NC(=O)c2cccs2)cc1 (stereo not given)	nt	-7	-11	0.5	1.1	55*
O=C(CSc1nnnn1-c1ccccc1)N1CCN(C(=O)c2ccco2)CC1	-6	45	5	0.4	0.5	65*
COc1ccc(N2C(=O)CCC(C(=O)NCc3ccccn3)C2c2ccc(F)cc2)cc1 (stereo not given)	nt	-2	8	1	1	-4
Cc1cc(NC(=O)CSc2nc(-c3ccccc3)c(C#N)c(=O)[nH]2)no1	2	8	-1	0.3	0.9	70*
SMILES	Ecoli tolC	CYP2C19 inhib	E coli WT exp	CYP2C9 activ	CYP2C19 activ	CYP2C9 inhib
Cc1noc(C)c1C(=O)OCC(=O)NCCc1ccc(Cl)cc1	3	33	-7	0.7	0.7	28
CCOC(=O)C1(S(=O)(=O)c2ccc(Cl)cc2)CCN(Cc2ccc(Cl)cc2)CC1	nt	57*	-9	0.3	0.4	69*
COC(=O)c1ccc(NC(=O)C2CC2)o1	nt	-9	-2	1	1.1	-3
CSc1cccc(-n2c(C)cc(C(N)=O)c2C)c1	6	69*	4	0.8	0.3	19
Cc1c(Cl)cccc1NC(=O)CSc1ncnc2c1cnn2CCc1ccccc1	nt	63*	-9	0.1	0.4	89*
COc1cc2c3nnc(-c4ccc(F)cc4)c-3cn(Cc3ccc(F)cc3)c2cc1OC	nt	34	-4	0.2	0.7	77*
